This note sets out measurements from the array DNA melting data of Ke et al. (doi:10.1101/2024.01.08.574731).

Series [1] is described as follows: folding enthalpy; higher = less favourable; fluorescence melt of hairpins on a sequencing array, two-state fit. As to conditions: sodium 0.088 M. The essentials:
(§1)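 With Cy3 and quencher oligos annealed, library hairpins on a sequenced MiSeq flow cell were imaged for Cy3 fluorescence in 50 mM Na-HEPES pH 8.0, 25 mM NaCl, in 2.5 °C steps up to 60 °C. Melting temperature and folding enthalpy were derived from bootstrapped two-state fits of signals normalised to pre-quench Cy3 and to control constructs. Four replicates were combined by inverse variance, with fitted temperatures raised by 9.35 °C to match UV melts.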

Series [2] is described as follows: melting temperature; fluorescence melt of hairpins on a sequencing array, two-state fit, raised by 9.35 °C to match UV melts. As to conditions: sodium 0.088 M. The essentials: as §1

GTCATCGCGAAAGCGGAC (((..(((....)))))): the folding enthalpy in series [1] is -11.1 kcal/mol. For the same sequence, in series [2], the Tm was found to be 39.9 °C.
For GTCATCGGAAACAATGAC (((((.(....).))))) the same measures were -28 kcal/mol and 36.1 °C.
On the same counts, the results for GTCATCGGAAACGATAAC ((.((((....)))).)) are -19.7 kcal/mol and 32.2 °C.
With GTCATGACGAAAGTCGAC (((..(((....)))))), the folding enthalpy in series [1] is -14.9 kcal/mol. The Tm in series [2] turned out to be 38.6 °C.
On the same counts, the results for GTCATGCGAAAGCAGAC (((.(((....)))))) are -22.4 kcal/mol and 49.8 °C.
For GTCATTCGAAAGAAAGAC (((.(((....))).))) the same measures were -30.6 kcal/mol and 38.4 °C.
On the same counts, the results for GTCCAACGAAAGTTCGAC (((.(((....))).))) are -27 kcal/mol and 35.9 °C.
Consider GTCCAAGCGAAAGCTGAC (((..(((....)))))), for which the folding enthalpy in series [1] was -14.4 kcal/mol. In addition, the Tm in series [2] turned out to be 41.4 °C.
For GTCCACACGAAAGTGGAC (((..(((....)))))) the same measures were -29.9 kcal/mol and 56.3 °C.
On the same counts, the results for GTCCACCCGAAAGGGGAC (((..(((....)))))) are -18.5 kcal/mol and 47 °C.
On the same counts, the results for GTCCACCGAAAGGTTGAC (((.(((....))).))) are -29.6 kcal/mol and 49.3 °C.
For the sequence GTCCACGAAAGTGAGAC ((((((....))).))), in series [1], the folding enthalpy is -23.8 kcal/mol. Moreover, the Tm in series [2] amounted to 52.2 °C.
On the same counts, the results for GTCCACGAAAGTGATGAC ((((((....)))..))) are -14.8 kcal/mol and 39.4 °C.
On the same counts, the results for GTCCACGAAAGTGGAGAC ((((((....)))..))) are -9.62 kcal/mol and 48.7 °C.
For GTCCACGAAAGTGGCGAC ((((((....)))..))) the same measures were -13.4 kcal/mol and 58.8 °C.
Turning to GTCCACGAAAGTGTCGAC ((((((....)))..))), in series [1], the folding enthalpy was -14 kcal/mol. In addition, in series [2], the Tm was determined as 33.8 °C.
As for GTCCACGGAAACATGGAC (((((.(....).))))), the folding enthalpy in series [1] is -25.5 kcal/mol. Besides, in series [2], the Tm came out at 43.2 °C.
On the same counts, the results for GTCCAGCGAAAGCTGAC (((.(((....)))))) are -11.4 kcal/mol and 46.4 °C.
For GTCCAGGAAACTGGAC ((((((....)))))) the same measures were -34 kcal/mol and 62.4 °C.
For GTCCATCCGAAAGGAGAC (((..(((....)))))), in series [1], the folding enthalpy is -14.8 kcal/mol. Moreover, the Tm in series [2] was 24.8 °C.
For GTCCATGGAAACATGAAC ((.((((....)))).)) the same measures were -18.5 kcal/mol and 36.4 °C.
For GTCCCACGAAAGTGCGAC (((.(((....))).))) the same measures were -24.9 kcal/mol and 46.5 °C.
GTCCCACGAAAGTGTGAC (((.(((....))).))): the folding enthalpy in series [1] is -33 kcal/mol. The Tm in series [2] worked out at 50.4 °C.
On the same counts, the results for GTCCCAGGAAACTAGGAC ((((.((....)).)))) are -21.5 kcal/mol and 35.9 °C.
For GTCCCCGAAAGGGCCGAC ((((((....)))..))) the same measures were -12.1 kcal/mol and 33 °C.
On the same counts, the results for GTCCCCGAAAGGGCGAC ((((((....))).))) are -20.8 kcal/mol and 52.7 °C.
As for GTCCCCGAAAGGGCTGAC ((((((....)))..))), the folding enthalpy in series [1] is -11.7 kcal/mol. Moreover, in series [2], the Tm worked out at 34.8 °C.
On the same counts, the results for GTCCCCGAAAGGGGTGAC ((((((....)))..))) are -8.1 kcal/mol and 45 °C.
On the same counts, the results for GTCCCGCGAAAGCGCGAC (((.(((....))).))) are -21.4 kcal/mol and 49.5 °C.
For GTCCCGGGAAACCGAGAC (((.(((....))).))) the same measures were -25.8 kcal/mol and 46.3 °C.
GTCCCTCCGAAAGGAGAC (((..(((....)))))): the folding enthalpy in series [1] is -9.1 kcal/mol. The Tm in series [2] came to 26.4 °C.
For GTCCCTCGAAAGAGGAC (((.(((....)))))) the same measures were -14 kcal/mol and 51.3 °C.
On the same counts, the results for GTCCCTGGAAACAGAGAC (((.(((....))).))) are -28.4 kcal/mol and 36.3 °C.
For GTCCGAGCGAAAGCTGAC (((..(((....)))))) the same measures were -14.5 kcal/mol and 37.2 °C.
With GTCCGCGAAAGCGACGAC ((((((....)))..))), the folding enthalpy in series [1] is -14 kcal/mol. Further, the Tm in series [2] came to 57.6 °C.
For GTCCGCGAAAGCGAGGAC ((((((....)))..))) the same measures were -21 kcal/mol and 54.9 °C.
For GTCCGGGGAAACCCGAAC ((.((((....)))).)) the same measures were -18.5 kcal/mol and 44.2 °C.
Regarding GTCCGGGGAAACCTGGAC ((((.((....)).)))), the folding enthalpy in series [1] was -36.6 kcal/mol. Besides, the Tm in series [2] was found to be 55.5 °C.
For GTCCGTGGAAACACAGAC (((.(((....))).))) the same measures were -28.2 kcal/mol and 40.5 °C.
For GTCCGTGGAAACACGGGC (.(((((....))))).) the same measures were -24.1 kcal/mol and 63.8 °C.
On the same counts, the results for GTCCTACGAAAGTATGAC (((.(((....))).))) are -32.3 kcal/mol and 41.9 °C.
As for GTCCTAGAAATAGGAC ((((((....)))))), the folding enthalpy in series [1] is -36.6 kcal/mol. In addition, the Tm in series [2] was 50.6 °C.
On the same counts, the results for GTCCTAGGAAACTAGGGC (.(((((....))))).) are -32.9 kcal/mol and 49.4 °C.
With GTCCTCCCGAAAGGGGAC (((..(((....)))))), in series [1], the folding enthalpy is -14.3 kcal/mol. Moreover, in series [2], the Tm stood at 44.8 °C.
For GTCCTCCGAAAGGAAGAC (((.(((....))).))) the same measures were -27.5 kcal/mol and 43.9 °C.
With GTCCTCGAAAGAGAGAC ((((((....))).))), the folding enthalpy in series [1] was -20.2 kcal/mol. Also, the Tm in series [2] was found to be 46.6 °C.
On the same counts, the results for GTCCTCGAAAGAGCAGAC ((((((....)))..))) are -19.8 kcal/mol and 30.1 °C.
On the same counts, the results for GTCCTCGAAAGAGCCGAC ((((((....)))..))) are -12.4 kcal/mol and 26.7 °C.
Regarding GTCCTCGAAAGAGGGAC ((((((....))).))), the folding enthalpy in series [1] is -15.7 kcal/mol. For the same sequence, the Tm in series [2] was 53.9 °C.
For GTCCTCGCGAAAGCGGAC (((..(((....)))))) the same measures were -12.7 kcal/mol and 43.7 °C.
For GTCCTGCGAAAGCAGAC (((.(((....)))))) the same measures were -12.1 kcal/mol and 47.4 °C.
As for GTCCTGGCGAAAGCCGAC (((..(((....)))))), the folding enthalpy in series [1] is -9.43 kcal/mol. For the same sequence, the Tm in series [2] was 32.9 °C.
With GTCCTGGGAAACTAGGGC (.(((.(....).))).), the folding enthalpy in series [1] is -28.8 kcal/mol. In addition, the Tm in series [2] was determined as 40 °C.
With GTCCTTCGAAAGAAAGAC (((.(((....))).))), in series [1], the folding enthalpy is -19.1 kcal/mol. In addition, the Tm in series [2] was 34.4 °C.
For GTCCTTCGAAAGAATGAC (((.(((....))).))) the same measures were -30.3 kcal/mol and 39.2 °C.
For GTCCTTGGAAACAAGAAC ((.((((....)))).)) the same measures were -14.2 kcal/mol and 30.5 °C.
For GTCGAAGGAAACCTCGAC (((((.(....).))))) the same measures were -31.8 kcal/mol and 48 °C.
Turning to GTCGAATCGAAAGATGAC (((..(((....)))))), the folding enthalpy in series [1] is -19.9 kcal/mol. For the same sequence, the Tm in series [2] is 32.6 °C.
GTCGACCCGAAAGGGGAC (((..(((....)))))): the folding enthalpy in series [1] is -13.4 kcal/mol. Besides, the Tm in series [2] stood at 40 °C.
On the same counts, the results for GTCGACCGAAAGGTAGAC (((.(((....))).))) are -36.4 kcal/mol and 59.8 °C.
On the same counts, the results for GTCGACCGAAAGGTGAC (((.(((....)))))) are -22.4 kcal/mol and 51.8 °C.
On the same counts, the results for GTCGACGAAAGTCACGAC ((((((....)))..))) are -18.6 kcal/mol and 45.4 °C.
GTCGACGAAAGTCCAGAC ((((((....)))..))): the folding enthalpy in series [1] was -16.1 kcal/mol. The Tm in series [2] worked out at 38.9 °C.
As to GTCGACGAAAGTCCGAC ((((((....))).))), the folding enthalpy in series [1] is -21.3 kcal/mol. Also, the Tm in series [2] is 51.7 °C.
For GTCGACGAAAGTCTAGAC ((((((....)))..))) the same measures were -24 kcal/mol and 42.3 °C.
On the same counts, the results for GTCGACGGAAACGCCGAC ((((.((....)).)))) are -44.7 kcal/mol and 55.3 °C.
For GTCGAGACGAAAGTCGAC (((..(((....)))))) the same measures were -20.9 kcal/mol and 51.4 °C.
As for GTCGAGCCGAAAGGCGAC (((..(((....)))))), the folding enthalpy in series [1] was -8.79 kcal/mol. Further, the Tm in series [2] worked out at 50.3 °C.
For GTCGAGCGAAAGCTAGAC (((.(((....))).))) the same measures were -33.5 kcal/mol and 60.5 °C.
For GTCGAGGGAAACCTCAAC ((.((((....)))).)) the same measures were -18.1 kcal/mol and 36.5 °C.
For GTCGATACGAAAGTAGAC (((..(((....)))))) the same measures were -20.3 kcal/mol and 35.8 °C.
Consider GTCGATGGAAACACCGAC ((((.((....)).)))), for which the folding enthalpy in series [1] was -38 kcal/mol. Further, in series [2], the Tm worked out at 47.2 °C.
GTCGCACGAAAGTGGAC (((.(((....)))))): the folding enthalpy in series [1] is -18.8 kcal/mol. Moreover, the Tm in series [2] was 49.9 °C.
